The values below come from ChEMBL document CHEMBL1129936, “Water soluble furoxan derivatives as NO prodrugs” (J Med Chem, 1997).

The species entered for assay [1] is Rattus norvegicus. Put plainly: Relaxation of endothelium […] strips of rat aorta precontracted with noradrenaline. The format is functional. The gist of the method: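 Rat aortic strips in Krebs solution at 37 °C, gassed 95% O2-5% CO2 (pH 7.4), equilibrated 1 h, then contracted with noradrenaline 1 µM (submaximal). Cumulative concentration-response curves for relaxation gave EC50.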

A short description of assay [2]: Nitric oxide released from prodrug in the absence of cysteine. The gist of the method: (§1)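 Compound at 10^-4 M final in pH 7.4 buffered water, no thiol, held at 37 °C for 1 h or 24 h. Nitrite was measured by Griess reagent: 10 min at room temperature, absorbance at 540 nm, sodium nitrite standards 10-80 nmol/mL. Reported as percent NO2- (mol/mol) ± SEM.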
Assay [3] in a line: Nitric oxide released from prodrug in the presence of cysteine. The gist of the method: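 Compound at 10^-4 M final was incubated 1 h at 37 °C, pH 7.4, with a 50-fold molar excess of cysteine (1:50). Nitrite was read by the Griess reaction at 540 nm after 10 min at room temperature against nitrite standards (10-80 nmol/mL). Given as percent NO2- (mol/mol) ± SEM.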
For assay [4], the species on record is Rattus norvegicus. Put plainly: Relaxation of endothelium […] strips of rat aorta precontracted with noradrenaline in presence of 10 uM HbO2. The format is functional. The gist of the method:
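Rat aortic strips in Krebs at 37 °C (95% O2-5% CO2, pH 7.4), precontracted with 1 µM noradrenaline and exposed to oxyhemoglobin 10 µM for at least 10 min before the vasodilator was added. Oxyhemoglobin came from bovine hemoglobin reduced with excess sodium dithionite at 4 °C. Relaxation concentration-response curves gave EC50.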

Assay [5] can be described thus: Nitric oxide releasing capability in the absence of cysteine after 24 hr. The gist of the method: as §1

A word on the EC50: it is the concentration needed to bring the measured effect to its halfway point. Turning to `CN(C)CCSc1c(-c2ccccc2)no[n+]1[O-]`, the EC50 in the assay listed under Rattus norvegicus [1] (Rattus norvegicus, Aorta) came to 1550 nM; in the assay filed under Rattus norvegicus [4] (Rattus norvegicus, Aorta), 11500 nM. The results for the % NO2- in assay [2] and in assay [3] were 0 M/M and 35 M/M, respectively.

Take `CN(C)CCS(=O)(=O)c1c(-c2ccccc2)no[n+]1[O-]`: the EC50 came to 82.6 nM in the assay filed under Rattus norvegicus [1] (Rattus norvegicus, Aorta) and 1010 nM in the assay filed under Rattus norvegicus [4] (Rattus norvegicus, Aorta). In addition, the values for the % NO2- in assay [2], in assay [3] and in assay [5] were 0 M/M, 36.3 M/M and 33 M/M, respectively.

`O=[N+]([O-])OCC(CO[N+](=O)[O-])O[N+](=O)[O-]` [NITROGLYCERIN]: in the assay listed under Rattus norvegicus [1] (Rattus norvegicus, Aorta), the EC50 was found to be 22.4 nM. The % NO2- worked out at 0 M/M in assay [2] and 45 M/M in assay [3].

Consider `CN(C)CCSc1no[n+]([O-])c1S(=O)(=O)c1ccccc1`, for which the EC50 in the assay filed under Rattus norvegicus [1] (Rattus norvegicus, Aorta) was 52 nM; in the assay filed under Rattus norvegicus [4] (Rattus norvegicus, Aorta), 350 nM. Further, the % NO2- in assay [2] was 0 M/M; in assay [3] it was 27.9 M/M.

“SODIUM NITROPRUSSIDE [listing 1 of 2 here]”: the % NO2- worked out at 1.5 M/M in assay [2] and 58 M/M in assay [3].

Take `CN(C)CCS(=O)(=O)c1no[n+]([O-])c1-c1ccccc1`: the EC50 in the assay listed under Rattus norvegicus [1] (Rattus norvegicus, Aorta) was found to be 101 nM; in the assay filed under Rattus norvegicus [4] (Rattus norvegicus, Aorta), 430 nM. The % NO2- in assay [2] is 0 M/M; in assay [3], 8.8 M/M.

Turning to “SODIUM NITROPRUSSIDE [listing 2 of 2 here]”, the EC50 in the assay filed under Rattus norvegicus [1] came to 21.5 nM; in the assay filed under Rattus norvegicus [4], 48.1 nM.

Regarding `CN(C)CCOc1c(-c2ccccc2)no[n+]1[O-]`, the EC50 stood at 1230 nM in the assay listed under Rattus norvegicus [1] (Rattus norvegicus, Aorta) and 2220 nM in the assay listed under Rattus norvegicus [4] (Rattus norvegicus, Aorta). Besides, the % NO2- was 6.3 M/M in assay [2], 62.9 M/M in assay [3] and 97 M/M in assay [5].

Turning to `CN(C)CCOc1no[n+]([O-])c1-c1ccccc1`, the EC50 in the assay filed under Rattus norvegicus [1] (Rattus norvegicus, Aorta) was found to be 7350 nM; in the assay filed under Rattus norvegicus [4] (Rattus norvegicus, Aorta), 68000 nM. The % NO2- in assay [2] came out at 0 M/M; in assay [3], 3.9 M/M.

In the case of `CN(C)CCSc1c(S(=O)(=O)c2ccccc2)no[n+]1[O-]`, the EC50 was determined as 55.7 nM in the assay listed under Rattus norvegicus [1] (Rattus norvegicus, Aorta) and 330 nM in the assay filed under Rattus norvegicus [4] (Rattus norvegicus, Aorta). Also, the % NO2- in assay [2] was determined as 95.3 M/M; in assay [3], 58.5 M/M; in assay [5], 100 M/M.

On to `CN(C)CCCOc1no[n+]([O-])c1-c1ccccc1`, for which the EC50 amounted to 14300 nM in the assay filed under Rattus norvegicus [1] (Rattus norvegicus, Aorta) and 124000 nM in the assay listed under Rattus norvegicus [4] (Rattus norvegicus, Aorta). Moreover, the % NO2- was 0 M/M in assay [2] and 3.9 M/M in assay [3].

`CN(C)CCOc1no[n+]([O-])c1S(=O)(=O)c1ccccc1`: the EC50 in the assay filed under Rattus norvegicus [1] (Rattus norvegicus, Aorta) was 4.1 nM; in the assay listed under Rattus norvegicus [4] (Rattus norvegicus, Aorta), 48 nM. Also, the % NO2- in assay [2] was 0 M/M; in assay [3], 58.9 M/M.

As to `NCCSc1no[n+]([O-])c1-c1ccccc1`, the EC50 in the assay listed under Rattus norvegicus [1] (Rattus norvegicus, Aorta) was determined as 15200 nM; in the assay listed under Rattus norvegicus [4] (Rattus norvegicus, Aorta), 78000 nM. The % NO2- came out at 0 M/M in assay [2] and 2.8 M/M in assay [3].

Turning to `CN(C)CCCOc1no[n+]([O-])c1S(=O)(=O)c1ccccc1`, the EC50 amounted to 30 nM in the assay filed under Rattus norvegicus [1] (Rattus norvegicus, Aorta) and 130 nM in the assay listed under Rattus norvegicus [4] (Rattus norvegicus, Aorta). Further, the % NO2- in assay [2] was determined as 0 M/M; in assay [3], 20.2 M/M.

On to `CN(C)CCSc1no[n+]([O-])c1-c1ccccc1`, for which the EC50 in the assay listed under Rattus norvegicus [1] (Rattus norvegicus, Aorta) is 48100 nM; in the assay filed under Rattus norvegicus [4] (Rattus norvegicus, Aorta) it was 124000 nM. Moreover, the results for the % NO2- in assay [2] and in assay [3] were 0 M/M and 2.9 M/M, respectively.

On to `NCCOc1no[n+]([O-])c1S(=O)(=O)c1ccccc1`, for which the EC50 in the assay listed under Rattus norvegicus [1] (Rattus norvegicus, Aorta) is 13 nM; in the assay filed under Rattus norvegicus [4] (Rattus norvegicus, Aorta) it was 46 nM. Also, the % NO2- in assay [2] worked out at 0 M/M; in assay [3], 19.7 M/M.

Turning to `CN(C)CCCOc1c(-c2ccccc2)no[n+]1[O-]`, the EC50 worked out at 1030 nM in the assay listed under Rattus norvegicus [1] (Rattus norvegicus, Aorta) and 3630 nM in the assay listed under Rattus norvegicus [4] (Rattus norvegicus, Aorta). Besides, the results for the % NO2- in assay [2] and in assay [3] were 0 M/M and 91.1 M/M, respectively.

As to `NCCSc1c(-c2ccccc2)no[n+]1[O-]`, the EC50 in the assay listed under Rattus norvegicus [1] (Rattus norvegicus, Aorta) turned out to be 3480 nM; in the assay filed under Rattus norvegicus [4] (Rattus norvegicus, Aorta) it was 15000 nM. The % NO2- in assay [2] is 4.5 M/M; in assay [3], 37.9 M/M; in assay [5], 56 M/M.
